Common to all, as to type: functional
Test [1] relates to Staphylococcus aureus. Kind of test: Antibacterial activity against erythromycin-resistant Staphylococcus aureus RN4220 after 16 hrs by microdilution method. As to conditions: RN4220, 16 h. Summed up:
(§1)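 Broth microdilution in cation-adjusted Mueller-Hinton broth (20 mg/l Ca2+, 10 mg/L Mg2+), inoculum 5×10^5 CFU/mL. Compounds in DMSO, solvent under 1% in well, tested over 0.12-128 µg/ml. […] Each determined at least twice; values converted to µmol/L.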
In general terms: Broth dilution looks for growth in wells or tubes with falling amounts of substance.

The test system of test [2] is Staphylococcus aureus. In words: Antibacterial activity against Staphylococcus aureus EMRSA-15 after 16 hrs by microdilution method. Conditions: EMRSA-15, 16 h. Summed up:
(§2)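 Broth microdilution in cation-adjusted Mueller-Hinton broth (20 mg/l Ca2+, 10 mg/L Mg2+), inoculum 5×10^5 CFU/mL. Compounds from DMSO stocks, final DMSO <1%, tested over 0.12–128 µg/ml. Incubated 37 °C and read visually after 16 h. MIC is the lowest concentration with no visible growth, determined at least twice and converted to µmol/L.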

A further test concerns Escherichia coli. Kind of test: Antibacterial activity against Escherichia coli NCTC 12241 after 16 hrs by microdilution method. As to conditions: NCTC 12241, 16 h. Summed up:
as §2

Test [3] relates to Staphylococcus aureus. In words: Antibacterial activity against Norfloxacin-resistant Staphylococcus aureus 1199B over-expressing NorA after 16 hrs by microdilution method. Summed up:
as §1

For test [4], the system named is Staphylococcus aureus. In words: Antibacterial activity against tetracycline/methicillin-resistant Staphylococcus aureus XU212 after 16 hrs by microdilution method. Conditions: XU212, 16 h. Summed up:
as §1

The test system of test [5] is Staphylococcus aureus. Kind of test: Antibacterial activity against methicillin-sensitive Staphylococcus aureus NCTC 12981 after 16 hrs by microdilution method. Conditions: NCTC 12981, 16 h. Summed up: as §2
In the next test the test system is Bacillus subtilis. In words: Antibacterial activity against Bacillus subtilis NCTC 10400 after 16 hrs by microdilution method. As to conditions: NCTC 10400, 16 h. Summed up: as §2
A further test deals with Enterococcus faecalis. Kind of test: Antibacterial activity against Enterococcus faecalis NCTC 12697 after 16 hrs by microdilution method. Conditions: NCTC 12697, 16 h. Summed up: as §2
Test [6] has as its system Staphylococcus aureus. In words: Antibacterial activity against methicillin-resistant Staphylococcus aureus NCTC 13373 after 16 hrs by microdilution method. Conditions: NCTC 13373, 16 h. Summed up: as §1

Each structure is given as a SMILES string. Some results are limits rather than exact numbers.

The values that follow come from ChEMBL document CHEMBL4138171, “Design, synthesis and biological evaluation of novel aryldiketo acids with enhanced antibacterial activity against multidrug resistant bacterial strains” (Eur J Med Chem, 2018).

As usually defined, the MIC is the smallest concentration in the dilution series that meets the test's criterion for growth inhibition.

As to `O=C(O)/C(O)=C/C(=O)c1ccc(-c2ccccc2)cc1`, the MIC in the test with Staphylococcus aureus [1] is over 128 µg/mL; against Staphylococcus aureus [2], over 128 µg/mL; against Escherichia coli it was over 128 µg/mL; in the test on Staphylococcus aureus [3], 477 µM; with Staphylococcus aureus [4] it was over 128 µg/mL.

Consider `Cc1ccccc1C(=O)/C=C(\O)C(=O)O`, for which the MIC in the test with Staphylococcus aureus [5], in the test with Bacillus subtilis, in the test on Staphylococcus aureus [1], in the test with Staphylococcus aureus [2], with Enterococcus faecalis and with Escherichia coli was over 128 µg/mL each time. The MIC in the test with Staphylococcus aureus [6], against Staphylococcus aureus [3] and with Staphylococcus aureus [4] was over 128 µg/mL in each case.

As for `CC(C)(C)c1ccc(C(=O)/C=C(\O)C(=O)O)cc1`, the MIC is over 128 µg/mL in the test on Staphylococcus aureus [1]; over 128 µg/mL against Staphylococcus aureus [2]; over 128 µg/mL in the test on Escherichia coli; 1030 µM against Staphylococcus aureus [3]; over 128 µg/mL in the test on Staphylococcus aureus [4].

For the compound `O=C(O)/C(O)=C/C(=O)c1ccc(N2CCCC2)cc1`, the MIC against Staphylococcus aureus [5], in the test on Bacillus subtilis, against Staphylococcus aureus [1], with Staphylococcus aureus [2], in the test on Enterococcus faecalis and in the test on Escherichia coli was over 128 µg/mL each time. Also, the MIC in the test on Staphylococcus aureus [6], with Staphylococcus aureus [3] and in the test with Staphylococcus aureus [4] was over 128 µg/mL throughout.

Turning to `O=C(O)/C(O)=C/C(=O)c1ccc2c(c1)CCCC2`, the minimal inhibitory concentration (MIC) in the test on Staphylococcus aureus [5] was over 128 µg/mL; against Bacillus subtilis, over 128 µg/mL; in the test on Staphylococcus aureus [1], over 128 µg/mL; against Staphylococcus aureus [2] it was 520 µM; against Enterococcus faecalis, 260 µM; in the test on Escherichia coli it was over 128 µg/mL. For the same compound, the MIC in the test on Staphylococcus aureus [6] is over 128 µg/mL; in the test on Staphylococcus aureus [3], 520 µM; in the test with Staphylococcus aureus [4], over 128 µg/mL.

Regarding `CC(C)c1ccc(C(C)C)c(C(=O)/C=C(\O)C(=O)O)c1`, the MIC with Staphylococcus aureus [1] is 464 µM; in the test on Staphylococcus aureus [2] it was 232 µM; against Escherichia coli it was over 128 µg/mL; against Staphylococcus aureus [3] it was 232 µM; in the test on Staphylococcus aureus [4], 464 µM.

Take `O=C(O)/C(O)=C/C(=O)c1ccc(-n2ccnc2)cc1`: the MIC is over 128 µg/mL against Staphylococcus aureus [5]; 496 µM in the test with Bacillus subtilis; over 128 µg/mL against Staphylococcus aureus [1]; over 128 µg/mL with Staphylococcus aureus [2]; 496 µM against Enterococcus faecalis; over 128 µg/mL in the test with Escherichia coli. In addition, the figures for the MIC against Staphylococcus aureus [6], against Staphylococcus aureus [3] and against Staphylococcus aureus [4] were 248 µM, 124 µM and 496 µM, respectively.

For `Cc1cccc(C(=O)/C=C(\O)C(=O)O)c1`, the MIC against Staphylococcus aureus [5], in the test on Bacillus subtilis, in the test on Staphylococcus aureus [1], with Staphylococcus aureus [2], against Enterococcus faecalis and in the test on Escherichia coli was over 128 µg/mL each time. Besides, the MIC against Staphylococcus aureus [6], in the test with Staphylococcus aureus [3] and against Staphylococcus aureus [4] was over 128 µg/mL each time.

`Cc1cc(C)c(C(=O)/C=C(\O)C(=O)O)cc1C`: the MIC against Staphylococcus aureus [5], with Bacillus subtilis, against Staphylococcus aureus [1], in the test with Staphylococcus aureus [2], against Enterococcus faecalis and in the test on Escherichia coli was over 128 µg/mL throughout. Moreover, the MIC in the test on Staphylococcus aureus [6], against Staphylococcus aureus [3] and against Staphylococcus aureus [4] was over 128 µg/mL in each case.

Consider `CC(C)c1cc(C(C)C)c(C(=O)CCC(=O)O)c(C(C)C)c1`, for which the minimum inhibitory concentration (MIC) against Staphylococcus aureus [5], against Staphylococcus aureus [1], in the test on Staphylococcus aureus [2], with Escherichia coli, in the test on Staphylococcus aureus [6] and in the test on Staphylococcus aureus [3] was over 128 µg/mL throughout. The compound also had an MIC in the test with Staphylococcus aureus [4] of over 128 µg/mL.

On to `Cc1ccc(C(=O)/C=C(\O)C(=O)O)c(C)c1`, for which the MIC against Staphylococcus aureus [5], against Bacillus subtilis, in the test on Staphylococcus aureus [1], with Staphylococcus aureus [2], with Enterococcus faecalis and against Escherichia coli was over 128 µg/mL each time. Besides, the MIC with Staphylococcus aureus [6], against Staphylococcus aureus [3] and in the test on Staphylococcus aureus [4] was over 128 µg/mL throughout.

With `O=C(O)/C(O)=C/C(=O)c1cccc(C(F)(F)F)c1`, the MIC in the test with Staphylococcus aureus [5], against Bacillus subtilis, in the test on Staphylococcus aureus [1], with Staphylococcus aureus [2], with Enterococcus faecalis and in the test with Escherichia coli was over 128 µg/mL each time. The MIC against Staphylococcus aureus [6], in the test on Staphylococcus aureus [3] and against Staphylococcus aureus [4] was over 128 µg/mL in each case.

In the case of `COc1ccccc1C(=O)/C=C(\O)C(=O)O`, the MIC against Staphylococcus aureus [5], against Bacillus subtilis, in the test on Staphylococcus aureus [1], against Staphylococcus aureus [2], against Enterococcus faecalis and with Escherichia coli was over 128 µg/mL each time. Moreover, the MIC in the test on Staphylococcus aureus [6], against Staphylococcus aureus [3] and in the test on Staphylococcus aureus [4] was over 128 µg/mL in each case.

For `CC(=O)c1cc(C2CCCCC2)ccc1C1CCCCC1`, the MIC is 450 µM against Staphylococcus aureus [5]; 225 µM in the test on Staphylococcus aureus [1]; 225 µM against Staphylococcus aureus [2]; over 128 µg/mL in the test with Escherichia coli; 450 µM against Staphylococcus aureus [6]; 450 µM with Staphylococcus aureus [3]. The compound also displayed an MIC with Staphylococcus aureus [4] of 225 µM.

As to `O=C(O)CCC(=O)c1cc(C2CCCCC2)ccc1C1CCCCC1`, the MIC was 94 µM with Staphylococcus aureus [5]; 47 µM against Staphylococcus aureus [1]; 94 µM in the test with Staphylococcus aureus [2]; over 128 µg/mL in the test with Escherichia coli; 94 µM with Staphylococcus aureus [6]; 47 µM against Staphylococcus aureus [3]. For the same compound, in the test on Staphylococcus aureus [4], the MIC is 47 µM.

With `CC(C)c1ccc(C(=O)/C=C(\O)C(=O)O)c(C(C)C)c1`, the MIC in the test on Staphylococcus aureus [1] was 232 µM; against Staphylococcus aureus [2], 232 µM; in the test on Escherichia coli, over 128 µg/mL; in the test on Staphylococcus aureus [3] it was 232 µM; in the test with Staphylococcus aureus [4], 464 µM.

Regarding `O=C(O)/C(O)=C/C(=O)c1ccc(N2CCOCC2)cc1`, the MIC in the test on Staphylococcus aureus [5], in the test with Bacillus subtilis, in the test on Staphylococcus aureus [1], with Staphylococcus aureus [2], against Enterococcus faecalis and against Escherichia coli was over 128 µg/mL throughout. Moreover, the MIC in the test on Staphylococcus aureus [6], against Staphylococcus aureus [3] and in the test on Staphylococcus aureus [4] was over 128 µg/mL in each case.

Take `COc1cc(C)c(C(=O)/C=C(\O)C(=O)O)cc1C`: the minimal inhibitory concentration (MIC) in the test with Staphylococcus aureus [5], in the test on Bacillus subtilis, in the test on Staphylococcus aureus [1], with Staphylococcus aureus [2], in the test on Enterococcus faecalis and in the test with Escherichia coli was over 128 µg/mL in each case. For the same compound, the minimum inhibitory concentration (MIC) in the test on Staphylococcus aureus [6], in the test with Staphylococcus aureus [3] and in the test with Staphylococcus aureus [4] was over 128 µg/mL each time.

Consider `Cc1cc(C)c(C)c(C(=O)/C=C(\O)C(=O)O)c1C`, for which the MIC in the test with Staphylococcus aureus [5] was over 128 µg/mL; in the test on Bacillus subtilis it was over 128 µg/mL; with Staphylococcus aureus [1], over 128 µg/mL; with Staphylococcus aureus [2], over 128 µg/mL; in the test with Enterococcus faecalis it was 516 µM; in the test with Escherichia coli, over 128 µg/mL. Also, the MIC in the test on Staphylococcus aureus [6], in the test with Staphylococcus aureus [3] and against Staphylococcus aureus [4] was over 128 µg/mL in each case.

Turning to `CCCCc1ccc(C(=O)/C=C(\O)C(=O)O)cc1`, the MIC was 258 µM in the test on Staphylococcus aureus [5]; over 128 µg/mL against Bacillus subtilis; 258 µM with Staphylococcus aureus [1]; 258 µM against Staphylococcus aureus [2]; 129 µM in the test on Enterococcus faecalis; over 128 µg/mL in the test on Escherichia coli. The MIC with Staphylococcus aureus [6], with Staphylococcus aureus [3] and in the test on Staphylococcus aureus [4] was 258 µM throughout.

For `O=C(O)/C(O)=C/C(=O)c1ccccc1`, the MIC was over 128 µg/mL with Escherichia coli and over 2660 µM with Staphylococcus aureus [3].

Take `COc1cccc(C(=O)/C=C(\O)C(=O)O)c1`: the MIC against Staphylococcus aureus [5], in the test on Bacillus subtilis, in the test with Staphylococcus aureus [1], against Staphylococcus aureus [2], in the test on Enterococcus faecalis and in the test with Escherichia coli was over 128 µg/mL in each case. Besides, the MIC against Staphylococcus aureus [6], against Staphylococcus aureus [3] and against Staphylococcus aureus [4] was over 128 µg/mL in each case.

For the compound `O=C(O)/C(O)=C/C(=O)c1cccc(Br)c1`, the MIC against Staphylococcus aureus [5], against Bacillus subtilis, against Staphylococcus aureus [1], with Staphylococcus aureus [2], in the test on Enterococcus faecalis and against Escherichia coli was over 128 µg/mL throughout. Further, the MIC with Staphylococcus aureus [6], against Staphylococcus aureus [3] and against Staphylococcus aureus [4] was over 128 µg/mL in each case.

Turning to `O=C(O)c1cn(C2CC2)c2cc(N3CCNCC3)c(F)cc2c1=O` [CIPROFLOXACIN], the MIC against Staphylococcus aureus [1] came out at 0.76 µM; against Enterococcus faecalis, 1.5 µM.

For the compound `O=C(O)CCC(=O)c1ccc(-c2ccccc2)cc1` [FENBUFEN], the MIC against Staphylococcus aureus [5], with Staphylococcus aureus [1], with Staphylococcus aureus [2], in the test on Escherichia coli, against Staphylococcus aureus [6] and in the test with Staphylococcus aureus [3] was over 128 µg/mL throughout. The compound also came in with an MIC in the test on Staphylococcus aureus [4] of over 128 µg/mL.

Regarding `C[C@H]1COc2c(N3CCN(C)CC3)c(F)cc3c(=O)c(C(=O)O)cn1c23` [LEVOFLOXACIN], the MIC was 0.69 µM in the test on Staphylococcus aureus [1], 1.4 µM in the test with Enterococcus faecalis and 5.53 µM against Staphylococcus aureus [3].

As for `COc1c(N2C[C@@H]3CCCN[C@@H]3C2)c(F)cc2c(=O)c(C(=O)O)cn(C3CC3)c12` [MOXIFLOXACIN], the figures for the MIC in the test on Staphylococcus aureus [1] and with Staphylococcus aureus [3] were 0.31 µM and 0.62 µM, respectively.

For the compound `CCn1cc(C(=O)O)c(=O)c2cc(F)c(N3CCNCC3)cc21` [NORFLOXACIN], the MIC with Staphylococcus aureus [1] is over 128 µg/mL; with Staphylococcus aureus [2], 3.3 µM; in the test with Enterococcus faecalis, 6.3 µM; in the test with Staphylococcus aureus [3], 106 µM; in the test on Staphylococcus aureus [4], over 128 µg/mL.
